Data on 9 compounds can be found in ChEMBL document CHEMBL1141261, “Eremophilane sesquiterpenes from Ligularia macrophylla” (J Nat Prod, 2007).

One test relates to A549. The test can be described thus: Cytotoxicity against human A549 cells. Format: functional, cell-based. An outline of the steps: (§1)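 Test samples were dissolved in DMSO and diluted into culture medium to a final DMSO level of ≤1% (v/v). Human lung carcinoma A-549 and breast adenocarcinoma MCF-7 lines were used. Cell culture and the remaining steps followed an earlier published protocol.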

The subject of the next test is MCF7. The test can be described thus: Cytotoxicity against human MCF7 cells. Format: functional, cell-based. An outline of the steps:
as §1

Converted amounts (≈) assume the structure as drawn.

With `C/C=C(/C)C(=O)O[C@@H]1c2c(C)coc2C[C@]23O[C@H]2CC[C@H](C)[C@@]13C`, the figures for the EC50 with A549 and in the test on MCF7 were 9.4 µg/mL (≈ 28.4 µM) and above 20 µg/mL, respectively.

Turning to `Cc1cc2c(C)coc2cc1[C@H](C)CCC=O`, the half-maximal effective concentration (EC50) – broadly, the concentration needed to bring the measured effect to its halfway point – is 10 µg/mL (≈ 43.4 µM) in the test on A549 and above 20 µg/mL in the test with MCF7.

`CC(C=O)C1=C[C@@]2(C)C(=CC1=O)[C@H](O)CC[C@@H]2C` (mixture of isomers): the EC50 in the test on A549 was 18.4 µg/mL; with MCF7 it was above 20 µg/mL.

For `Cc1cc2c(C)coc2c2c1CCCC2C` (stereo not drawn) [FARFUGIN A], the EC50 came to 10.9 µg/mL (≈ 50.9 µM) in the test with A549 and 13.6 µg/mL (≈ 63.5 µM) in the test on MCF7.

Turning to `C/C=C(/CO)C(=O)O[C@@H]1c2c(C)coc2C[C@@]23O[C@@H]2CC[C@H](C)[C@@]13C`, the EC50 is above 20 µg/mL in the test with A549 and 17.3 µg/mL (≈ 49.9 µM) in the test on MCF7.

For `Cc1coc2cc3c(c(C)c12)[C@@H](C)CC[C@@H]3O`, the EC50 with A549 was determined as 13.8 µg/mL (≈ 59.9 µM); in the test with MCF7, 15.2 µg/mL (≈ 66 µM).

In the case of `Cc1coc2c1[C@@H](O)[C@]1(C)[C@@H](C)CC[C@@H]3O[C@@]31C2`, the EC50 in the test on A549 and in the test with MCF7 was at least 20 µg/mL in each case.

On to `C/C=C(/C)C(=O)O[C@H]1c2c(C)coc2C[C@H]2C(=O)CC[C@H](C)[C@]21C`, for which the EC50 in the test with A549 and in the test with MCF7 was at least 20 µg/mL in each case.

For the compound `Cc1coc2cc3c(c(C)c12)[C@@H](C)CCC3=O`, the values for the EC50 with A549 and in the test on MCF7 were 11.9 µg/mL (≈ 52.1 µM) and 15.2 µg/mL (≈ 66.6 µM), respectively.
